# Legend:
# [1] = target: RAC-alpha serine/threonine-protein kinase (Homo sapiens) (UniProt P31749); assay: Inhibition of wild-type human partial length AKT1 expressed in Escherichia coli BL21 assessed as residual activity at 1000 nM after 30 mins by Kinomescan method relative to control
# [2] = target: NT-3 growth factor receptor (Homo sapiens) (UniProt Q16288); assay: Inhibition of wild-type human partial length TRKC (Q531 to G825 residues) expressed in HEK293 cells assessed as residual activity at 1000 nM after 30 mins by Kinomescan method relative to control; format: cell-based
# [3] = target: Interleukin-1 receptor-associated kinase 1 (Homo sapiens) (UniProt P51617); assay: Inhibition of wild-type human partial length IRAK1 (R194 to S712 residues) expressed in HEK293 cells assessed as residual activity at 1000 nM after 30 mins by Kinomescan method relative to control; format: cell-based
# [4] = target: Ribosomal protein S6 kinase alpha-1 (Homo sapiens) (UniProt Q15418); assay: Inhibition of wild-type human partial length C-terminal RSK1 kinase domain 2 (P360 to L681 residues) expressed in Escherichia coli BL21 assessed as residual activity at 1000 nM after 30 mins by Kinomescan method relative to control
# [5] = target: Serine/threonine-protein kinase MARK1 (Homo sapiens) (UniProt Q9P0L2); assay: Inhibition of wild-type human partial length MARK1 (Q30 to T341 residues) expressed in Escherichia coli BL21 assessed as residual activity at 1000 nM after 30 mins by Kinomescan method relative to control
# [6] = target: Non-receptor tyrosine-protein kinase TNK1 (Homo sapiens) (UniProt Q13470); assay: Inhibition of wild-type human full length TNK1 (M1 to P661 residues) expressed in Escherichia coli BL21 assessed as residual activity at 1000 nM after 30 mins by Kinomescan method relative to control
# [7] = tested on: Phosphatidylinositol 4,5-bisphosphate 3-kinase catalytic subunit alpha isoform (Homo sapiens), P42336 [E545A]; assay: Inhibition of human partial length PIK3CA E545A mutant (R108 to N1068 residues) expressed in HEK293 cells assessed as residual activity at 1000 nM after 30 mins by Kinomescan method relative to control; format: cell-based
# Outline: (§1)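 KINOMEscan binding panel of 456 kinases, with the test compound at a single concentration of 1 µM. Read-out is Percent Control.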
# [8] = target: Myosin light chain kinase 2, skeletal/cardiac muscle (Homo sapiens) (UniProt Q9H1R3); assay: Inhibition of wild-type human partial length MYLK2 (D258 to K570 residues) expressed in Escherichia coli BL21 assessed as residual activity at 1000 nM after 30 mins by Kinomescan method relative to control
# [9] = target: Serine/threonine-protein kinase 16 (Homo sapiens) (UniProt O75716); assay: Inhibition of wild-type human partial length STK16 (G11 to I305 residues) expressed in Escherichia coli BL21 assessed as residual activity at 1000 nM after 30 mins by Kinomescan method relative to control
# [10] = species: Homo sapiens; assay: Inhibition of human partial length FLT3 ITD mutant expressed in Escherichia coli BL21 assessed as residual activity at 1000 nM after 30 mins by Kinomescan method relative to control; outline: as §1
# [11] = target: cGMP-dependent protein kinase 2 (Homo sapiens) (UniProt Q13237); assay: Inhibition of wild-type human partial length PRKG2 (S422 to F762 residues) expressed in HEK293 cells assessed as residual activity at 1000 nM after 30 mins by Kinomescan method relative to control; format: cell-based
# [12] = target: Calcium/calmodulin-dependent protein kinase kinase 2 (Homo sapiens) (UniProt Q96RR4); assay: Inhibition of wild-type human partial length CAMKK2 (D65 to V471 residues) expressed in Escherichia coli BL21 assessed as residual activity at 1000 nM after 30 mins by Kinomescan method relative to control
# [13] = target: Ephrin type-B receptor 1 (Homo sapiens) (UniProt P54762); assay: Inhibition of wild-type human partial length EPHB1 (P589 to T911 residues) expressed in Escherichia coli BL21 assessed as residual activity at 1000 nM after 30 mins by Kinomescan method relative to control
# [14] = target: Serine/threonine-protein kinase 38-like (Homo sapiens) (UniProt Q9Y2H1); assay: Inhibition of wild-type human partial length NDR2 (N34 to E447 residues) expressed in Escherichia coli BL21 assessed as residual activity at 1000 nM after 30 mins by Kinomescan method relative to control
# [15] = target: Cyclin-G-associated kinase (Homo sapiens) (UniProt O14976); assay: Inhibition of wild-type human partial length GAK (G13 to Y338 residues) expressed in Escherichia coli BL21 assessed as residual activity at 1000 nM after 30 mins by Kinomescan method relative to control
# [16] = target: Fibroblast growth factor receptor 1 (Homo sapiens, UniProt P11362); assay: Inhibition of human recombinant His-tagged FGFR1 cytoplasmic domain (308 to 731 residues) expressed in baculovirus using Tyr-4 peptide after 1 hr by FRET-based Z'-Lyte assay
# [17] = target: Serine/threonine-protein kinase ULK1 (Homo sapiens) (UniProt O75385); assay: Inhibition of wild-type human partial length ULK1 (M1 to T309 residues) expressed in HEK293 cells assessed as residual activity at 1000 nM after 30 mins by Kinomescan method relative to control; format: cell-based
# [18] = tested on: Tyrosine-protein kinase ABL1 (Homo sapiens), P00519 [T315I]; assay: Inhibition of human phosphorylated ABL1 T315I mutant (S229 to K512 residues) expressed in HEK293 cells assessed as residual activity at 1000 nM after 30 mins by Kinomescan method relative to control; format: cell-based
# Outline: (§2)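 Single-point screen at a fixed 1 µM, run within a 456-kinase DiscoveRx KINOMEscan panel. Each kinase's read-out is Percent Control, i.e. signal relative to a control without compound. Hits were scored by a Percent Control < 35 cut-off, and an S(35) selectivity score was calculated across the non-mutant kinases.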
# [19] = target: Phosphatidylinositol 4-kinase beta (Homo sapiens) (UniProt Q9UBF8); assay: Inhibition of wild-type human full length PIK4CB (M1 to M828 residues) expressed in HEK293 cells assessed as residual activity at 1000 nM after 30 mins by Kinomescan method relative to control; format: cell-based
# Outline: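 Single-concentration screen at 1 µM across a 456-kinase KINOMEscan panel. The read-out is Percent Control for each kinase.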
# [20] = tested on: Epidermal growth factor receptor (Homo sapiens), P00533 [G719S]; assay: Inhibition of human partial length EGFR G719S mutant (R669 to V1011 residues) expressed in Escherichia coli BL21 assessed as residual activity at 1000 nM after 30 mins by Kinomescan method relative to control; outline: as §1
# [21] = target: Casein kinase I isoform gamma-3 (Homo sapiens) (UniProt Q9Y6M4); assay: Inhibition of wild-type human full length CSNK1G3 (M1 to K447 residues) expressed in Escherichia coli BL21 assessed as residual activity at 1000 nM after 30 mins by Kinomescan method relative to control; outline: as §2
# [22] = target: AP2-associated protein kinase 1 (Homo sapiens) (UniProt Q2M2I8); assay: Inhibition of human wild-type AAK1 (G25 to L333 residues) expressed in Escherichia coli BL21 assessed as residual activity at 1000 nM after 30 mins by Kinomescan method relative to control; outline: as §2
# Sequence of Serine/threonine-protein kinase 38-like (Homo sapiens) (Q9Y2H1 2-464 limits assumed): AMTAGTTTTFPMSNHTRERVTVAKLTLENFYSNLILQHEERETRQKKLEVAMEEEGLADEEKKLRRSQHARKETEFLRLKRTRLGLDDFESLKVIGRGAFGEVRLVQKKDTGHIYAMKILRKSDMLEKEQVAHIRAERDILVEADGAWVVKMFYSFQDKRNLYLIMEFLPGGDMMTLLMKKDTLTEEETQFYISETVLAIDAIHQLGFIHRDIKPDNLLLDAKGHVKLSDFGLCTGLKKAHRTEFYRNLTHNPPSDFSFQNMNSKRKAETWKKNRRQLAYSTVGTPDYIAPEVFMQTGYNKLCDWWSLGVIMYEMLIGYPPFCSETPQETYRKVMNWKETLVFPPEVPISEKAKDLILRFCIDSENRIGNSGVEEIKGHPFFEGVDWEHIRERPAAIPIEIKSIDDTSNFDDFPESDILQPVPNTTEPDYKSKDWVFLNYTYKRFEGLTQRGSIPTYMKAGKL
# Sequence of Myosin light chain kinase 2, skeletal/cardiac muscle (Homo sapiens) (Q9H1R3 whole entry, the tested form may be a part): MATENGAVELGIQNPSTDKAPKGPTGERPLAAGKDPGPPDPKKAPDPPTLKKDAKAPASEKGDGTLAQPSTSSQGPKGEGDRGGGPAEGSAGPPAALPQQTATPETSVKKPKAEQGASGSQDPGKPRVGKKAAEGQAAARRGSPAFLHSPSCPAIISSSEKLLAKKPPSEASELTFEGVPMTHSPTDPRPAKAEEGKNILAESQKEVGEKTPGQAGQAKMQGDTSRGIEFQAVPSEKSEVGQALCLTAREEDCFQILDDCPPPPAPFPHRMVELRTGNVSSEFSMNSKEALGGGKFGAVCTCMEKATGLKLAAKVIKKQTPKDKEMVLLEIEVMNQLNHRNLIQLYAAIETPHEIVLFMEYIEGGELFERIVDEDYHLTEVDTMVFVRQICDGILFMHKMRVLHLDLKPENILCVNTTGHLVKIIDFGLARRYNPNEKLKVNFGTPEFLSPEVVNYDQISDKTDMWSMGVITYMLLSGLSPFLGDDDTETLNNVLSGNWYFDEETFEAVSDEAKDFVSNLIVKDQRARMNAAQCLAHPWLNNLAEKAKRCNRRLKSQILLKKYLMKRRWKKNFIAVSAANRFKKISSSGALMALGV
# Sequence of Phosphatidylinositol 4-kinase beta (Homo sapiens) (Q9UBF8 2-816 limits assumed): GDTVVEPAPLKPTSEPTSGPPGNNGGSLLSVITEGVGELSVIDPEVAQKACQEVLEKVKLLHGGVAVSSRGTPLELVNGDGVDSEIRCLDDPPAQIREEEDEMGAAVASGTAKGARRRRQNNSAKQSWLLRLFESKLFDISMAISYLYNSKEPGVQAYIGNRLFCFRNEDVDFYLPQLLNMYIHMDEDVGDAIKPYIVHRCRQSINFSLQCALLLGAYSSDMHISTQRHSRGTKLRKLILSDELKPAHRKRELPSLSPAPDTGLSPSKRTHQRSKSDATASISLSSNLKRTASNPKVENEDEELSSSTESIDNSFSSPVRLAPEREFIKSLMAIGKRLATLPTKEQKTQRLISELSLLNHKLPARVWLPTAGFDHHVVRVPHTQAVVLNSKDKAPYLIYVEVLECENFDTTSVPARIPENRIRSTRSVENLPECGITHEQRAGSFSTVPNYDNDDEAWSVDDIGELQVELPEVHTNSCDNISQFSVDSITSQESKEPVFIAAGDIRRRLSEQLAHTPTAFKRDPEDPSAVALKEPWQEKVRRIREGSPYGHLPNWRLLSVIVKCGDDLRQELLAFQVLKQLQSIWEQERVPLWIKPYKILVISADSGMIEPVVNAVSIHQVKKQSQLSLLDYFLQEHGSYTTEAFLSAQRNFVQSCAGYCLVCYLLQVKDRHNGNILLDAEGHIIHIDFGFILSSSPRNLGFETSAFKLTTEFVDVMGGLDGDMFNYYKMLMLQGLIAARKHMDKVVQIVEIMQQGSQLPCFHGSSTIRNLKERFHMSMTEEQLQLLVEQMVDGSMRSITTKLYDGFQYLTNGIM
# Sequence of NT-3 growth factor receptor (Homo sapiens) (Q16288 32-839 limits assumed): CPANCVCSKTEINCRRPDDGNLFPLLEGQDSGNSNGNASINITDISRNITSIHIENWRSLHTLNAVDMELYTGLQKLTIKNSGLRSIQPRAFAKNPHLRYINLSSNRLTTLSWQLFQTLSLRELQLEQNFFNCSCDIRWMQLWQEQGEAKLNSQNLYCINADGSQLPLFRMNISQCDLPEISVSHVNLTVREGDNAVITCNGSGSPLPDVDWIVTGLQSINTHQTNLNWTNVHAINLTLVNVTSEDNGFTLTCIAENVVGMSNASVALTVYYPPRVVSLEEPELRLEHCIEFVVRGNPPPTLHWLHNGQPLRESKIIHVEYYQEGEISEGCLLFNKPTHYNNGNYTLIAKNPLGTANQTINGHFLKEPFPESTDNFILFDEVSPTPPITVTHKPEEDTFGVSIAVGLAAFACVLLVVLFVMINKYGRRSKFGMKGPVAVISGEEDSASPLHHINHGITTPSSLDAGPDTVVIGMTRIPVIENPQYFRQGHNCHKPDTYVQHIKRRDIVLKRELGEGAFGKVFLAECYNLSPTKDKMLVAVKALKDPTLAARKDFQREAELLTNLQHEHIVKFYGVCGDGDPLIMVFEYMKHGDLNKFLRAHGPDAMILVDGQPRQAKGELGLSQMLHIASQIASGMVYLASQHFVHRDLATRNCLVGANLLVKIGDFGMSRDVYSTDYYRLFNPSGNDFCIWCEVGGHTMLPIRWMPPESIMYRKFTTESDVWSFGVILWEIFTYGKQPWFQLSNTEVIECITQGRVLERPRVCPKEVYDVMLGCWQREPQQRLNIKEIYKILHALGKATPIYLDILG
# Sequence of Phosphatidylinositol 4,5-bisphosphate 3-kinase catalytic subunit alpha isoform (Homo sapiens), P42336 [E545A] (P42336 whole entry E545A, the tested form may be a part, canonical isoform): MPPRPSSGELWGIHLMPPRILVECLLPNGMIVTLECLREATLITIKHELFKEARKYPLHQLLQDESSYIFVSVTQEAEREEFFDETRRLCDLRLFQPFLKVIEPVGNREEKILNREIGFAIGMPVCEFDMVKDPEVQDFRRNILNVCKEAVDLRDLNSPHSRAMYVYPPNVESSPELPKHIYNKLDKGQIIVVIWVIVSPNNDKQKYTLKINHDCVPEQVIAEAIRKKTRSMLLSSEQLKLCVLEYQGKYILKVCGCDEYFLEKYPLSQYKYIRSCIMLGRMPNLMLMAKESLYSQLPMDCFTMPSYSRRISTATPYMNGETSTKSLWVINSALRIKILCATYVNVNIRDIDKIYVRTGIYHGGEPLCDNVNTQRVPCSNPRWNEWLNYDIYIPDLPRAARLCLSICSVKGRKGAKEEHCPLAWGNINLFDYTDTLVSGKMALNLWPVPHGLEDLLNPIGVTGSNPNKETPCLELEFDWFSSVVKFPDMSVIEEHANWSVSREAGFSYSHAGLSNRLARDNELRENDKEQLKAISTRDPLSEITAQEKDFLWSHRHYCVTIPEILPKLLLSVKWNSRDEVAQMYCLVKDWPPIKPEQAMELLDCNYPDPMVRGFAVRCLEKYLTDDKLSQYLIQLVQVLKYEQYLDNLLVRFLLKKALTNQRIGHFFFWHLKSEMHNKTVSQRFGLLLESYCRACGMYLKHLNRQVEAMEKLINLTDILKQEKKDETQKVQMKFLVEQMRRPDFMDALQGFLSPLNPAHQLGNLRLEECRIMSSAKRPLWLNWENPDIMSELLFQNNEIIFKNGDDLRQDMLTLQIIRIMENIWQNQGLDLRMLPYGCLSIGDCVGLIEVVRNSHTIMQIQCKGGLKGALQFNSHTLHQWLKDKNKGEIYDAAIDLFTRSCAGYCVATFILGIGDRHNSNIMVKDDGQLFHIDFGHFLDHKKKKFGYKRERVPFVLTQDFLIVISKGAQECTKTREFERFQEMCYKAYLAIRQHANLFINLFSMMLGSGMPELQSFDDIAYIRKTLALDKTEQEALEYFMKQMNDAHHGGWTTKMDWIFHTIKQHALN
# Sequence of Serine/threonine-protein kinase 16 (Homo sapiens) (O75716 whole entry, the tested form may be a part): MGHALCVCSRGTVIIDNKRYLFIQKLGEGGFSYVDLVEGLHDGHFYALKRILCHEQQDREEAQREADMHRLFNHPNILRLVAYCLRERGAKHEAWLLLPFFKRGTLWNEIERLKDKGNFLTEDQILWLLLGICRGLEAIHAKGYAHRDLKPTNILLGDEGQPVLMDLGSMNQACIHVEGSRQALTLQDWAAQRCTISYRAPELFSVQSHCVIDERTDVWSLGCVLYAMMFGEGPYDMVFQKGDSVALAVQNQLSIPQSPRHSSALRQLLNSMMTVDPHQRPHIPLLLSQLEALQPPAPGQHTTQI
# Sequence of Ribosomal protein S6 kinase alpha-1 (Homo sapiens) (Q15418 whole entry, the tested form may be a part): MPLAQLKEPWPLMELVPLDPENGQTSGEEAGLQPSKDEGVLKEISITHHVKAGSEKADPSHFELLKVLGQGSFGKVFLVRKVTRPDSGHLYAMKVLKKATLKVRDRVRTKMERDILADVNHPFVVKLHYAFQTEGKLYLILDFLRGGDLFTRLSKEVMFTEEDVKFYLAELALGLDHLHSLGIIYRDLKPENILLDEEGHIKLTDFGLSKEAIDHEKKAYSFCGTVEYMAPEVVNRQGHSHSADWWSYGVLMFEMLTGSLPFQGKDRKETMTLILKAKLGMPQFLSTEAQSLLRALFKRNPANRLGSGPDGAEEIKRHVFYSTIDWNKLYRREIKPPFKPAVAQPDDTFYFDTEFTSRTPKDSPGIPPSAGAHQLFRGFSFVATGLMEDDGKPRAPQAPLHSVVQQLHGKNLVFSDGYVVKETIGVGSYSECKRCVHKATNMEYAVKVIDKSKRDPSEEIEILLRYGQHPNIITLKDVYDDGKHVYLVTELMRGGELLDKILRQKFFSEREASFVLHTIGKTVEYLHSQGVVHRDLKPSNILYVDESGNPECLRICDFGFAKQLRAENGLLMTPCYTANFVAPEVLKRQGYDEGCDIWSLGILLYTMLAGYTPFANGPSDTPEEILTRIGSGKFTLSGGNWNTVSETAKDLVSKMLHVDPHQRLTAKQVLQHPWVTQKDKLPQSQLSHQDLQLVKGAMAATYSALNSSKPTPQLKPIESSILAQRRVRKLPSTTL
compound,measurement,setting,value
COc1cc(OC)c(Cl)c(N2Cc3cnc(Nc4ccc(F)cc4)nc3N(C3CCN(C(=O)/C=C/CN(C)C)CC3)C2=O)c1Cl,Activity,[1],88%
same,Activity,[2],100%
same,Activity,[3],98%
same,Activity,[4],94%
same,Activity,[5],99%
same,Activity,[6],93%
same,Activity,[7],90%
same,Activity,[8],82%
same,Activity,[9],100%
same,Activity,[10],78%
same,Activity,[11],100%
same,Activity,[12],99%
same,Activity,[13],100%
same,Activity,[14],100%
same,Activity,[15],96%
same,IC50,[16],0.99 nM
same,Activity,[17],89%
same,Activity,[18],97%
same,Activity,[19],96%
same,Activity,[20],87%
same,Activity,[21],100%
same,Activity,[22],100%
